Measured values as given in ChEMBL document CHEMBL1145772, “Antiinflammatory, gastrosparing, and antiplatelet properties of new NO-donor esters of aspirin” (J Med Chem, 2003).

Assays:
[1] = Percent unaltered compound in human serum after 1 hr of incubation; assay type: ADME; details: read-out: Unaltered compound
How it was run: (§1)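 Compound is incubated in human serum at 37 °C for 1 min or 1 h. Samples are then deproteinized with acetonitrile containing 0.1% TFA and centrifuged at 9600g for 10 min. The remaining intact compound is quantified by reversed-phase HPLC on an RP-18 column at 40 °C, using a 25–80% acetonitrile/0.1% TFA gradient, with UV detection at 224 nm.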

[2] = Percent unaltered compound in human serum after 1 min of incubation; assay type: ADME; details: read-out: Unaltered compound; how it was run: as §1
[3] = NO release in the presence of 1:5 molar excess of L-cysteine, value expressed as % mol/mol of NO2-
How it was run: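 Compound is dissolved in pH 7.4 buffered water/methanol and incubated for 1 h at 37 °C with a 1:5 molar excess of L-cysteine (5 × 10^-4 M). Griess reagent is added, and absorbance at 540 nm is read after 10 min at room temperature. Nitrite is reported as % mol/mol, mean ± SEM.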

Homo sapiens [4] = organism: Homo sapiens; assay: Inhibition of collagen-induced human platelet rich plasma aggregation at 50 uM concentration; assay type: functional
How it was run: (§2)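 Human platelet-rich plasma is prepared from citrated venous blood of drug-free healthy volunteers (at least 2 weeks) by spinning at 200g for 20 min. Compound is added 10 min before the agonist, either ADP or collagen at […]. Light-transmission aggregation is recorded under stirring at 1000 rpm, 37 °C, for 5 min. Inhibition is expressed relative to vehicle (<0.5% DMSO) controls. The top concentration is 50 µM. pIC50 is fitted by nonlinear regression when inhibition exceeds 50%.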

Homo sapiens [5] = organism: Homo sapiens; assay: Inhibition of ADP-induced human platelet rich plasma aggregation at 50 uM concentration; assay type: functional; how it was run: as §2
Homo sapiens [6] = organism: Homo sapiens; assay: Inhibition of collagen-induced human platelet rich plasma aggregation; assay type: functional; how it was run: as §2
Homo sapiens [7] = organism: Homo sapiens; assay: Inhibition of ADP-induced human platelet rich plasma aggregation at 50 uM concentration in presence of 100 uM ODQ; assay type: functional
How it was run: (§3)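 Aggregation of human PRP is triggered by ADP or by collagen at […], and read by light transmission (stirring, 37 °C, 5 min). Compound is given 10 min before the agonist. The NO scavenger oxyhaemoglobin or the sGC inhibitor ODQ (100 µM) is included to probe NO/sGC involvement. The value is % inhibition versus vehicle control at the top tested concentration of 50 µM.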

Homo sapiens [8] = organism: Homo sapiens; assay: Inhibition of collagen-induced human platelet rich plasma aggregation at 50 uM concentration in presence of 40 uM HbO2; assay type: functional; how it was run: as §3
Homo sapiens [9] = organism: Homo sapiens; assay: Inhibition of collagen-induced human platelet rich plasma aggregation at 50 uM concentration in presence of 100 uM ODQ; assay type: functional; how it was run: as §3
Homo sapiens [10] = organism: Homo sapiens; assay: Inhibition of ADP-induced human platelet rich plasma aggregation at 50 uM concentration in presence of 40 uM HbO2; assay type: functional; how it was run: as §3

Structure (SMILES) | remaining at 1 h [1] [%] | remaining at 1 min [2] [%] | NO release [3] | inhibition at 50 µM (Homo sapiens [4]) [%] | inhibition at 50 µM (Homo sapiens [5]) [%] | Inhibition (Homo sapiens [6]) [%] | Inhibition (Homo sapiens [7]) [%] | Inhibition (Homo sapiens [8]) [%] | Inhibition (Homo sapiens [9]) [%] | Inhibition (Homo sapiens [10]) [%]
CC(=O)Oc1ccccc1C(=O)OCCCOc1no[n+]([O-])c1S(=O)(=O)c1ccccc1 | 9.3 | 43.7 | 37.1 | – | – | – | – | – | – | –
CC(=O)Oc1ccccc1C(=O)OCc1no[n+]([O-])c1C | 0 | 2.5 | 0 | – | 17.8 | 18.6 | – | – | – | –
CC(=O)Oc1ccccc1C(=O)OCc1nonc1C#N | 0 | 0 | – | 27.9 | 14.8 | – | – | – | – | –
CC(=O)Oc1ccccc1C(=O)OCc1nonc1C | 0 | 0 | – | 1.5 | 23.2 | – | – | – | – | –
CC(=O)Oc1ccccc1C(=O)OCCCOc1nonc1S(=O)(=O)c1ccccc1 | 8.1 | 47.6 | – | 14.8 | 3.3 | – | – | – | – | –

More lines, main results first:

remaining at 1 h [1] [%] | remaining at 1 min [2] [%] | NO release [3] | Structure (SMILES) | inhibition at 50 µM (Homo sapiens [4]) [%] | inhibition at 50 µM (Homo sapiens [5]) [%] | Inhibition (Homo sapiens [6]) [%] | Inhibition (Homo sapiens [7]) [%] | Inhibition (Homo sapiens [8]) [%] | Inhibition (Homo sapiens [9]) [%] | Inhibition (Homo sapiens [10]) [%]
3.8 | 38.8 | 0.35 | CC(=O)Oc1ccccc1C(=O)OCCCOc1no[n+]([O-])c1-c1ccccc1 | – | – | – | – | – | – | –
0 | 0 | – | CC(=O)Oc1ccccc1C(=O)OCc1nonc1C(N)=O | 16.7 | 7.6 | – | – | – | – | –
0 | 0 | 32.3 | CC(=O)Oc1ccccc1C(=O)OCc1no[n+]([O-])c1C#N | – | – | – | – | – | – | –
3.9 | 39.3 | – | CC(=O)Oc1ccccc1C(=O)OCCCOc1nonc1-c1ccccc1 | 0.7 | 16.9 | – | – | – | – | –
0 | 0 | – | CCCOC(=O)c1ccccc1OC(C)=O | 14.4 | 18.1 | – | – | – | – | –
0 | 0 | 3.8 | CC(=O)Oc1ccccc1C(=O)OCc1no[n+]([O-])c1C(N)=O | – | – | – | 22.6 | 14.4 | 18.5 | 28.6
0 | 0 | 0.18 | CC(=O)Oc1ccccc1C(=O)OCCCO[N+](=O)[O-] | 12.3 | 18.3 | – | – | – | – | –
